GRIN3A LBD mod: modulators (binders) of human NR3A ligand-binding domain | NR3A LBD differential scanning fluorimetry, Tm shift; 0% = protein alone, 100% = glycine-bound protein | Tm shift relative to glycine control, % at 25 µM | hit rate 2.5% among 340,000 | AID 1259313;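 active = melting temperature shift of at least 10% of the positive control shift, at one fixed dose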
T cruzi inh: T. cruzi replication inhibition. hit rate 1.4% among 300,000. inhibition, % (test concentration not listed). T. cruzi beta-gal in NIH3T3, luminescence, 90 h. AID 1885;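 active = mean inhibition across valid replicates above about 55%, limit read from the data; inconclusive = mean below that limit but half or more replicates reach it; inactive = mean below it, under half of replicates reach it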;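 also: signal also drops with host cell toxicity which is not excluded here; 0% = plate median of DMSO wells and 100% = zero luminescence signal; higher percent means less beta-gal luminescence so fewer parasites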
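System – NIH/3T3 host cells with β-galactosidase reporter T. cruzi · Doses – single 50 nL compound addition per well in DMSO · Reagent – 5000 T. cruzi trypomastigotes/well · Medium – Low-serum DMEM with 2% FBS · Timing – ≥90 h infection period, 3 h prior cell attachment · Evaluation – parasite load inhibition, % · Technique – GalScreen luminescence, 60 min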
PREPL inhibitor: inhibitors of human prolyl oligopeptidase-like enzyme PREPL; recombinant PREPL, fluorescence polarization activity-based probe; inhibition, % at 5.96 µM; hit rate 0.68% among 320,000; AID 2751; in the data active = inhibition above about 43%;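 also: 0% = enzyme with DMSO and 100% = wells lacking enzyme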
Target sequence (Q4J6C6 whole entry, looked up): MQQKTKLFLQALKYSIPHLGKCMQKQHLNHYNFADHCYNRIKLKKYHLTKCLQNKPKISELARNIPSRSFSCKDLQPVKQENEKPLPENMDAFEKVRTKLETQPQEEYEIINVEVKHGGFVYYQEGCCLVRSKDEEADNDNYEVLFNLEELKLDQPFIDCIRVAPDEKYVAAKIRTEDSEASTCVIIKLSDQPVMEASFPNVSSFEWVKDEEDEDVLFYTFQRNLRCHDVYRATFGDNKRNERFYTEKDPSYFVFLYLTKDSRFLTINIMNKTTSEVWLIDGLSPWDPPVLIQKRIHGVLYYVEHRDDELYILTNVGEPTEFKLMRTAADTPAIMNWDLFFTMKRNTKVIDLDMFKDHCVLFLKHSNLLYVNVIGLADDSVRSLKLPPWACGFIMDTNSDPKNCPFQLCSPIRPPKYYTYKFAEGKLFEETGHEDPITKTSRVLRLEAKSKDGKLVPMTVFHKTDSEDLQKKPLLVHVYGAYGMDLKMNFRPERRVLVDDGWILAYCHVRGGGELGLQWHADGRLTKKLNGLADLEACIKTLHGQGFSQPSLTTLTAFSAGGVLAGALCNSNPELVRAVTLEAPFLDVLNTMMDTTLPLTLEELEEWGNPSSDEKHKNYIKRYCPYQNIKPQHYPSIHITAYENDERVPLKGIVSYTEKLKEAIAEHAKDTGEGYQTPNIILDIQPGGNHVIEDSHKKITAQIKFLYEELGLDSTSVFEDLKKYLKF
Beta apoptosis: beta cell apoptosis inhibition; INS-1E cytokine-induced death, ATP luminescence, 48 h; percent of positive-control rescue, neutral wells zero; AID 435005; protection from apoptosis, % (test concentration not listed); hit rate 0.8% among 300,000;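 active = Every replicate reaches about 75%, or at least half do and their mean reaches it too, limit read from the data; inconclusive = At least half of replicates reach the limit but their mean does not; inactive = Under half of replicates reach the limit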;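 also: 0% = cytokine-treated negative control wells and 100% = positive control rescue; higher means more ATP so stronger rescue from cytokine killing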
CHOP inhibitor: CHOP inhibition in unfolded protein response. CHO-K1 CHOP-promoter luciferase, tunicamycin-induced, 15-18 h. inhibition, % at 10 µM. hit rate 3.8% among 220,000;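 active = compounds that reduced the stress-induced luciferase reporter signal by more than about 70% of percent inhibition, limit read from the data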;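 also: 0% = tunicamycin plus vehicle and 100% = wells without tunicamycin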
CSC inhib: cancer stem cell inhibition; cancer stem cell-like cells viability, luminescence; inhibition, % at 7.5 µM; hit rate 1.1% among 300,000; in the data active = inhibition above about 75%; inconclusive = no clear call, values can overlap the other calls; tested in HMLE shEcad cells
* marks the source's active call; other numbers are inactive results; ? = inconclusive; · = no result given. An excerpt weighted towards active compounds, which were near 6.7% of everything screened.

SMILES	GRIN3A LBD mod	T cruzi inh	PREPL inhibitor	Beta apoptosis	CHOP inhibitor	CSC inhib
O=C(NNC(=O)c1cc(-c2ccccc2)nc2ccccc12)Nc1cccc(Cl)c1	26*	25	-50	3	1	60
Cc1nc(N2CCc3ccccc3C2)[nH]c(=O)c1Cc1ccccc1	1	-6	19	12	78*	1
Cn1c(=O)c2c(nc(N3CCc4ccccc4C3)n2Cc2ccccc2F)n(C)c1=O	-1	18	-22	·	50	62
Cc1ccc(C)n1-n1cnc2sc(-c3ccccc3)cc2c1=O	-20	6	11	-10	79*	12
CC1Oc2cc3oc4c(O)c(O)ccc4c(=O)c3c(O)c2C1(C)C (centres undefined)	20*	-6	19	-1	·	0
COC(=O)c1ccccc1NC(=O)COC(=O)CO/N=C(\C)c1ccc2c(c1)OCO2	-2	-16	6	-7	·	-11
O=C(NCCc1nc2ccccc2[nH]1)c1cc([N+](=O)[O-])cc([N+](=O)[O-])c1	11*	53	1	13	-4	·
CCN1CCN(S(=O)(=O)CC2(C)C3CCC2(C)C(=O)C3Br)CC1 (centres undefined)	1	17	-5	-9	-2	7
Cc1ccc(-c2csc(NC(=O)c3ccc(C)o3)n2)cc1	-26	-17	-3	·	21	·
CC(=O)Nc1ccccc1OCC(=O)NC(C)c1ccccc1 (centres undefined)	-2	16	-1	1	18	-23
CCCCC1=CC2=C(c3ccco3)C(=O)C(C)(OC(=O)c3ccc(OC)cc3)C(=O)C2=CN1Cc1ccc(OC)cc1 (centres undefined)	·	17	·	·	-2	·
O=C(Nc1ccc(Cl)c(Cl)c1)c1cccc(S(=O)(=O)NCc2cccnc2)c1	11*	48	-7	2	34	16
Cc1nn(-c2ccccc2)c(Cl)c1C(=O)Nc1nnc(C2CCCC2)s1	3	8	-4	1	80*	-3
CS(=O)(=O)NCCCCNc1ccc(C(F)(F)F)cc1[N+](=O)[O-]	3	15	3	10	7	-12
Cc1ccc(NC(=O)C2CCCN2C(=O)OC(C)(C)C)cc1C (centres undefined)	0	-4	10	0	5	-4
C/C=C/c1ccc(OCCCCOc2c(OC)cccc2OC)c(OC)c1	1	4	10	0	58	1
Cc1ccccc1NCCC(=O)Nc1ccc(Cl)cc1	14*	2	-19	-1	·	16
Cc1cc2cc(CN3C(=O)c4ccccc4C3=O)ccc2n1C	-2	83*	20	100*	11	19
COc1ccc(Cn2c(=S)[nH]c3cc(OC)c(OC)cc3c2=O)cc1	0	8	6	41	83*	5
COc1ccc(NC(=O)CCN2C(=O)C3CC=C(Cl)CC3C2=O)cc1 (centres undefined)	32*	-12	-2	1	-7	5
CCOC(=O)c1sc2nc(CC(=O)OC)nc(NCCN3CCOCC3)c2c1C	-1	6	·	·	17	·
O=C(NCCN1CCOCC1)C1CCN(c2ncnc3c2sc2cccc(F)c23)CC1	-2	-4	16	9	7	1
COc1cccc2sc(Nc3nc(-c4cc5ccccc5oc4=O)cs3)nc12	20*	6	16	4	-4	50
CN(C)CCN(C(=O)CCc1ccccc1)c1nc2c(F)cc(F)cc2s1	-1	52	-1	-8	71*	0
COc1ccc(Nc2nc(-c3cc4cccc(OC)c4oc3=O)cs2)cc1	16*	28	25	0	39	-19
SMILES	GRIN3A LBD mod	T cruzi inh	PREPL inhibitor	Beta apoptosis	CHOP inhibitor	CSC inhib
CCn1cc2nc(SCC(=O)Nc3ccc(OC)c(OC)c3)n(Cc3ccc(OC)cc3)c(=O)c2n1	14*	6	-1	-5	·	-3
COc1cc(/C=C/c2ccc3cccc(O)c3n2)ccc1O	1	22	28	20	·	75*
Cc1ccc(Nc2nc(N)c([N+](=O)[O-])c(NCCO)n2)cc1C	0	7	-35	·	19	·
O=C(/C=C/c1ccc(O)c(O)c1)c1ccc(S(=O)(=O)N2CCCCCC2)cc1	23*	-1	15	5	10	25
CCOC(=O)C1=C(NC(=S)NC(=O)c2ccccc2)c2ccccc2CC1(C)CC (centres undefined)	-8	-20	9	-1	48	-5
O=C(Nc1nc2ccccc2n1CCN1CCOCC1)c1cn(-c2ccccc2)nc1-c1ccccc1	-2	66*	10	65	34	57
O=C(NCC1CCCO1)c1cc(C(=O)C2CCCCC2)c[nH]1 (centres undefined)	4	-15	10	-4	-12	·

Compound activity: PubChem BioAssay, several laboratories
